According to ChEMBL document CHEMBL1949600, “Lipophilic hydroxytyrosol esters: fatty acid conjugates for potential topical administration” (J Nat Prod, 2011):

Experiment: Octanol-water partition coefficient, log Kow of the compound by HPLC analysis
Format: physicochemical
Conditions: read-out: log KOW
Method in brief: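 Reversed-phase HPLC method for log Kow, calibrated with reference standards of known log Kow. Naphthalene (log Kow 3.3) was the most lipophilic standard. Compounds too lipophilic to be resolved were assigned a log Kow above 3.3.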

logP | Compound
> 3.3 | CCCCCCCC/C=C\CCCCCCCC(=O)OCCc1ccc(O)c(O)c1
> 3.3 | CCCCCCCC/C=C/CCCCCCCC(=O)OCCc1ccc(O)c(O)c1
> 3.3 | CCCCC/C=C\C/C=C\CCCCCCCC(=O)OCCc1ccc(O)c(O)c1
1.64 | CCCC(=O)OCCc1ccc(O)c(O)c1 [HYDROXYTYROSOL BUTANOATE]
> 3.3 | CCCCCCCCCC(=O)OCCc1ccc(O)c(O)c1 [HYDROXYTYROSOL DECANOATE]
> 3.3 | CCCCCCCCCCCCCCCC(=O)OCCc1ccc(O)c(O)c1 [HYDROXYTYROSOL PALMITATE]
> 3.3 | CCCCCCCCCCCCCCCCCC(=O)OCCc1ccc(O)c(O)c1 [HYDROXYTYROSOL STERATE]

Compound | logP
OCCc1ccc(O)c(O)c1 [HYDROXYTYROSOL] | 0.809

Experiment: Percutaneous permeability through human SCE membrane in Franz diffusion cell after 12 hrs by UV-Vis spectrophotometry relative to hydroxytyrosol
Format: ADME
Conditions: not given
Method in brief: (§1)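 Franz cells (0.75 cm² area, 4.75 mL receptor) with human stratum corneum/viable epidermis from fresh abdominal surgical skin, used within 24 h of removal. Non-occlusive, 36 ± 1 °C. Receptor sampled hourly up to 12 h, each sample replaced with fresh phase. UV-vis at each compound's λmax against calibration (0.5–25 μg/mL in EtOH). At least three cells, triplicate, mean ± SD.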

fold change (FC) | Compound
3.6 | CCCCCCCC/C=C\CCCCCCCC(=O)OCCc1ccc(O)c(O)c1
2.2 | CCCCC/C=C\C/C=C\CCCCCCCC(=O)OCCc1ccc(O)c(O)c1
1.8 | CCCC(=O)OCCc1ccc(O)c(O)c1 [HYDROXYTYROSOL BUTANOATE]
2.2 | CCCCCCCCCC(=O)OCCc1ccc(O)c(O)c1 [HYDROXYTYROSOL DECANOATE]
1.7 | CCCCCCCCCCCCCCCC(=O)OCCc1ccc(O)c(O)c1 [HYDROXYTYROSOL PALMITATE]
1.7 | CCCCCCCCCCCCCCCCCC(=O)OCCc1ccc(O)c(O)c1 [HYDROXYTYROSOL STERATE]

Experiment: Percutaneous permeability through human SCE membrane in Franz diffusion cell after 12 hrs by UV-Vis spectrophotometry
Format: ADME
Conditions: not given
Method in brief: as §1

permeability [%] | Compound
60.52 | CCCCC/C=C\C/C=C\CCCCCCCC(=O)OCCc1ccc(O)c(O)c1
64.18 | CCCCCCCCCC(=O)OCCc1ccc(O)c(O)c1 [HYDROXYTYROSOL DECANOATE]
